# From ChEMBL document CHEMBL2413015, “Synthesis, evaluation and molecular dynamics study of some new 4-aminopyridine semicarbazones as an antiamnesic and cognition enhancing agents” (Bioorg Med Chem, 2013)
# Tests used:
# Rattus norvegicus [1] = test: (§1) Cognitive enhancing effect in Charles Foster rat assessed as reversal of scopolamine-induced amnesia measured as transfer latency at 5 mg/kg, po for 8 days administered 1 hr prior to scopolamine-challenge on day 7 measured on day 8 by elevated plus maze test (reference value: 62.17 +/- 0.47 seconds); format: functional
# Rattus norvegicus [2] = test: Toxicity in albino rat assessed as mortality upto 100 mg/kg after 30 mins to 48 hrs; format: organism-based; parameters: dose 100 mg/kg; settings: in vivo
# Outline: (§2)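 Acute toxicity followed OECD guidelines. Nulliparous, non-pregnant female albino rats (120–150 g) were fasted overnight with water ad libitum. Graded oral doses up to 100 mg/kg were given in 0.3% carboxymethyl cellulose. Rats were observed continuously for 30 min, at 2 h and up to 48 h for behavioural or autonomic changes, tremors, convulsions, salivation, diarrhoea, sleep, lacrimation, cardiovascular signs, feeding and mortality.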
# Rattus norvegicus [3] = test: Cognitive enhancing effect in Wistar rat assessed as reversal of learning impairment measured as transfer latency at 10 mg/kg, po for 8 days measured on first day of test by elevated plus maze test (reference value: 70.846 +/- 0.76 seconds); format: functional
# Outline: (§3)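 Oral dosing at 5 or 10 mg/kg for 8 days, suspended in 0.3% carboxymethyl cellulose; vehicle-treated controls. Transfer latency on elevated plus maze measured on first and second days of exposure (treatment days 7 and 8). Mean ± SEM, n = 6, one-way ANOVA versus vehicle control.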
# Rattus norvegicus [4] = test: Cognitive enhancing effect in Wistar rat assessed as reversal of learning impairment measured as transfer latency at 5 mg/kg, po for 8 days measured on first day of test by elevated plus maze test (reference value: 70.846 +/- 0.76 seconds); format: functional; outline: as §3
# Rattus norvegicus [5] = test: Activity at AChE in Charles Foster rat prefrontal cortex assessed as substrate hydrolyzed per mg of protein at 10 mg/kg, po for 8 days by Ellman's method (reference value: 45.83 +/- 0.94 mol/min); format: functional
# Rattus norvegicus [6] = test: Activity at AChE in Charles Foster rat prefrontal cortex assessed as substrate hydrolyzed per mg of protein at 5 mg/kg, po for 8 days by Ellman's method (reference value: 45.83 +/- 0.94 mol/min); format: functional
# Acetylcholinesterase [7] = biological target: T1, Acetylcholinesterase (Electrophorus electricus, UniProt O42275); test: Inhibition of electric eel AChE using acetylthiocholine iodide as substrate preincubated for 20 mins prior to substrate addition by Ellman's method
# T1 sequence (O42275 whole entry): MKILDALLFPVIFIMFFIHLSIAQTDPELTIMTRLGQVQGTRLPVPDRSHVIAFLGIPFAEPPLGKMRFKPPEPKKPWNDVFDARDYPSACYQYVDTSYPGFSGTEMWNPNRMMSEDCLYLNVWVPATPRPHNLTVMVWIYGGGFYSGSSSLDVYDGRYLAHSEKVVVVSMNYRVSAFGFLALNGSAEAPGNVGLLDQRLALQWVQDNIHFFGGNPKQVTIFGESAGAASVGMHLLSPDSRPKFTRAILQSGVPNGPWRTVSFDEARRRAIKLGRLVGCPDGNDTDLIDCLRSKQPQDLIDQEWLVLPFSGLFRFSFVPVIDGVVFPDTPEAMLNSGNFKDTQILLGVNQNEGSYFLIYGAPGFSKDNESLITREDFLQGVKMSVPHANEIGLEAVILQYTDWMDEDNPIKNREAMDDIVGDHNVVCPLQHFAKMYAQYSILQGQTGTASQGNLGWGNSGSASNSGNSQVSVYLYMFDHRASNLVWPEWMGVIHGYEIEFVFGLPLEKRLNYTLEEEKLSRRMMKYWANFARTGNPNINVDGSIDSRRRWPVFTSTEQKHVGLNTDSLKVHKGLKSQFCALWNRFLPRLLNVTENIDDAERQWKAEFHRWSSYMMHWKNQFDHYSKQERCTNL
# Rattus norvegicus [8] = test: Activity at AChE in Charles Foster rat hippocampus assessed as substrate hydrolyzed per mg of protein at 5 mg/kg, po for 8 days by Ellman's method (reference value: 47.50 +/- 0.84 mol/min); format: functional
# Rattus norvegicus [9] = test: as §1, with “10” for “5”; format: functional
# Rattus norvegicus [10] = test: Activity at AChE in Charles Foster rat hypothalamus assessed as substrate hydrolyzed per mg of protein at 10 mg/kg, po for 8 days by Ellman's method (reference value: 40.50 +/- 0.76 mol/min); format: functional
# Rattus norvegicus [11] = test: Cognitive enhancing effect in Wistar rat assessed as reversal of learning impairment measured as transfer latency at 5 mg/kg, po for 8 days measured on second day of test by elevated plus maze test (reference value: 66.824 +/- 0.47 seconds); format: functional; outline: as §3
# Rattus norvegicus [12] = test: Activity at AChE in Charles Foster rat hypothalamus assessed as substrate hydrolyzed per mg of protein at 5 mg/kg, po for 8 days by Ellman's method (reference value: 40.50 +/- 0.76 mol/min); format: functional
# Rattus norvegicus [13] = test: Activity at AChE in Charles Foster rat hippocampus assessed as substrate hydrolyzed per mg of protein at 10 mg/kg, po for 8 days by Ellman's method (reference value: 47.50 +/- 0.84 mol/min); format: functional
# Cholinesterase [14] = biological target: T2, Cholinesterase (Homo sapiens, UniProt P06276); test: Inhibition of human serum BChE using butyrylthiocholine iodide as substrate preincubated for 20 mins prior to substrate addition by Ellman's method
# T2 sequence (P06276 whole entry): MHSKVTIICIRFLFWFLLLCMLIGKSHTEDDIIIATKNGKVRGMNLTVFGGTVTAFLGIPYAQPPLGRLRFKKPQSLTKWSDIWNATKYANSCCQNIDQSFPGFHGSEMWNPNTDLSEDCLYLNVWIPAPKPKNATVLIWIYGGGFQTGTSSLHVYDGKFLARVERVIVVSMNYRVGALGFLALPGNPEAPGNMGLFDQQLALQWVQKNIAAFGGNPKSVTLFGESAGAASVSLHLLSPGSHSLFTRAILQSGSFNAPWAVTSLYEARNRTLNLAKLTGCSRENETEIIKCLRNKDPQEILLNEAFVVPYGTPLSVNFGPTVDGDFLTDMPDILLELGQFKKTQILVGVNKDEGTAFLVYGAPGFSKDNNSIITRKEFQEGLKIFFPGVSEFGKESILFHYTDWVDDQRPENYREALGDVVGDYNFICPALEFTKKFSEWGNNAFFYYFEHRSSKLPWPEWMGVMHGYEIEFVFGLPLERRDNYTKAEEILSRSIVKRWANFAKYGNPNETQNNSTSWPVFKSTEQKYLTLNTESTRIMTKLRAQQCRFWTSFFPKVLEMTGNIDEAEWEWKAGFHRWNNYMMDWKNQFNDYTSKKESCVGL
# Outline: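 Human serum BChE was dissolved in 0.1% gelatine. The final mix held 0.1 M phosphate pH 8.0, DTNB, 0.02 unit/mL enzyme and butyrylthiocholine iodide. Five inhibitor concentrations spanning 20–80% inhibition were preincubated with enzyme for 20 min at 37 °C, then substrate was added. Rate was read at 412 nm over 5 min against an enzyme-free blank. Each point was run in triplicate, and IC50 was read graphically from log concentration–% inhibition curves.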
# Rattus norvegicus [15] = test: Toxicity in albino rat assessed as change in normal behavioral response upto 100 mg/kg after 30 mins to 48 hrs; format: organism-based; parameters: dose 100 mg/kg; settings: in vivo; outline: as §2
# Rattus norvegicus [16] = test: Cognitive enhancing effect in po dosed Wistar rat assessed as reversal of learning impairment measured as transfer latency administered for 8 days by elevated plus maze test; format: functional, organism-based; outline: as §3
# Rattus norvegicus [17] = test: (§4) Cognitive enhancing effect in Charles Foster rat assessed as reversal of scopolamine-induced amnesia measured as transfer latency at 5 mg/kg, po for 8 days administered 1 hr prior to scopolamine-challenge on day 7 measured on same day by elevated plus maze test (reference value: 67.83 +/- 0.94 seconds); format: functional
# Rattus norvegicus [18] = test: as §4, with “10” for “5”; format: functional
# Rattus norvegicus [19] = test: Cognitive enhancing effect in Wistar rat assessed as reversal of learning impairment measured as transfer latency at 10 mg/kg, po for 8 days measured on second day of test by elevated plus maze test (reference value: 66.824 +/- 0.47 seconds); format: functional; outline: as §3
# Acetylcholinesterase [20] = biological target: T1, Acetylcholinesterase; test: Competitive inhibition of electric eel AChE using acetylthiocholine iodide as substrate by Lineweaver-Burk plot analysis
# Outline: (§5)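 Ellman assay in phosphate buffer pH 8 with a fixed amount of cholinesterase. Thiocholine substrate was varied from below to above, but near, Km, with or without inhibitor. Inhibition type was assigned from Lineweaver–Burk plots.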
# [21] = Selectivity ratio of IC50 for human serum BChE to IC50 for electric eel AChE
# Outline: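 Ratio of IC50 (BChE) to IC50 (AChE). Both came from Ellman assays at 0.1 M phosphate pH 8.0 and 0.02 unit/mL enzyme: AChE (stock in phosphate buffer) with acetylthiocholine, human serum BChE (stock in 0.1% gelatine) with butyrylthiocholine.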
# Cholinesterase [22] = biological target: T2, Cholinesterase; test: Competitive inhibition of human serum BChE using butyrylthiocholine iodide as substrate by Lineweaver-Burk plot analysis; outline: as §5
# Cholinesterase [23] = biological target: T2, Cholinesterase; test: Non competitive inhibition of human serum BChE using butyrylthiocholine iodide as substrate by Lineweaver-Burk plot analysis; outline: as §5
SMILES,Time (Rattus norvegicus [1]) [s],Activity (Rattus norvegicus [2]),Time (Rattus norvegicus [3]) [s],Time (Rattus norvegicus [4]) [s],Activity (Rattus norvegicus [5]) [mol/min],Activity (Rattus norvegicus [6]) [mol/min],IC50 (Acetylcholinesterase [7]; read-out: IC50) [µM],Activity (Rattus norvegicus [8]) [mol/min],Time (Rattus norvegicus [9]) [s],Activity (Rattus norvegicus [10]) [mol/min],Time (Rattus norvegicus [11]) [s],Activity (Rattus norvegicus [12]) [mol/min],Activity (Rattus norvegicus [13]) [mol/min],IC50 (Cholinesterase [14]) [µM],Activity (Rattus norvegicus [15]),Activity (Rattus norvegicus [16]),Time (Rattus norvegicus [17]) [s],Time (Rattus norvegicus [18]) [s],Time (Rattus norvegicus [19]) [s],Ki (Acetylcholinesterase [20]) [µM],further results
NC(=O)Nc1ccncc1,75,Non-toxic,65.12,66.2,42.5,43,274,44.5,73,37.33,61.25,37.5,44.17,> 1000,Non-toxic,Dose-dependent effect,80.83,77.83,60.17,,
NNC(=O)Nc1ccncc1,71.83,Non-toxic,64,65,42.17,42.33,211,44.5,69.83,37.17,60.5,37.47,43.67,> 1000,Non-toxic,Dose-dependent effect,78,75.5,59.33,,
COc1ccc(/C=N/NC(=O)Nc2ccncc2)cc1OC,62.17,Non-toxic,49.33,52.17,35.17,36.87,12.7,38.17,57.17,33.17,44.5,35.33,35.83,426,Non-toxic,Dose-dependent effect,67.17,64.83,40.5,10.3,Ratio IC50 [21]: 33.6; Ki (Cholinesterase [22]): 283 µM
O=C(N/N=C/c1ccc(O)cc1O)Nc1ccncc1,61.83,Non-toxic,49.17,51,34.83,36.17,4.26,37.5,57.67,32.5,42.5,34.83,35.03,58.2,Non-toxic,Dose-dependent effect,65.57,65.17,40.33,3.56,Ki (Cholinesterase [23]): 72.7 µM; Ratio IC50 [21]: 13.7
COc1ccc(/C=N/NC(=O)Nc2ccncc2)cc1,65.83,Non-toxic,56.33,56.17,37.83,39.5,48.3,40.33,63.33,36.83,50.5,35.17,37.5,786,Non-toxic,Dose-dependent effect,70.17,67.83,48.67,35.5,IC50 (Acetylcholinesterase [7]; read-out: pIC50 (converted)): 49 µM; Ratio IC50 [21]: 16.3; Ki (Cholinesterase [22]): 624 µM
COc1cc2c(cc1OC)C(=O)C(CC1CCN(Cc3ccccc3)CC1)C2 (stereo not drawn) [DONEPEZIL],55.42,,43.17,45.14,28.24,31.25,,32.38,53.86,26.82,39.1,28.54,30.86,,,Dose-dependent effect,64.2,61.25,37.67,,
O=C(N/N=C/c1ccccc1)Nc1ccncc1,69.33,Non-toxic,58.33,59.17,40.5,42.03,82.3,42.33,66.17,35.83,53.33,36.5,41,845,Non-toxic,Dose-dependent effect,74.17,70.33,51,88.6,Ratio IC50 [21]: 10.3; Ki (Cholinesterase [22]): 685 µM
COc1cc(/C=N/NC(=O)Nc2ccncc2)ccc1O,64.5,Non-toxic,49.67,52,35.5,36.62,18.7,39.5,57.87,33.67,46.17,35.83,36.83,528,Non-toxic,Dose-dependent effect,68.17,65,40.5,20.5,IC50 (Acetylcholinesterase [7]; read-out: pIC50 (converted)): 19.1 µM; Ki (Cholinesterase [23]): 446 µM; Ratio IC50 [21]: 28.2
O=C(N/N=C/c1ccccc1O)Nc1ccncc1,65,Non-toxic,54.19,55.21,37.5,39.33,32.5,39.17,63.67,34.67,49.12,36.33,36.83,246,Non-toxic,Dose-dependent effect,70.17,67.33,48.15,25.6,IC50 (Acetylcholinesterase [7]; read-out: pIC50 (converted)): 33.1 µM; Ki (Cholinesterase [23]): 212 µM; Ratio IC50 [21]: 7.56
